Measured values from ChEMBL document CHEMBL3244245, “Aporphines, 21. (1,2) Dopaminergic activity of aporphine and benzylisoquinoline derivatives. Synthesis of 8-hydroxyaporphines and 1-(hydroxybenzyl)-2-n-propyl-1,2,3,4-tetrahydroisoquinolines” (J Med Chem, 1977).
Activity calls are given as the source filed them. No cut-off for these calls is given here.

Key:
[1] = tested on: Rattus norvegicus; test: Circling behavior in Sprague-Dawley rat with unilateral 6-OHDA lesion of nigrostriatal pathway assessed as number of revolutions performed per min at 0.5 to 2 mg/kg, sc; type: functional, organism-based
Summary of the method: (§1)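 Unilateral lesion made with 6-OHDA, 4 µl of 2 µg/µl at 1 µl/min, into medial forebrain bundle area of lateral hypothalamus. Rats tested 7-21 days later. Drug given sc in distilled water with 0.1% sodium metabisulfite. Contralateral circling counted as revolutions per minute. Mean of at least five rats.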

[2] = tested on: Rattus norvegicus; test: Stereotyped behavior in Sprague-Dawley rat with unilateral 6-OHDA lesion of nigrostriatal pathway assessed as continuous biting up to 4 mg/kg, sc; type: functional, organism-based; parameters: dose 4 mg/kg
[3] = tested on: Rattus norvegicus; test: Stereotyped behavior in Sprague-Dawley rat with unilateral 6-OHDA lesion of nigrostriatal pathway assessed as sniffing and repetitive head and limb movements up to 4 mg/kg, sc; type: functional, organism-based; parameters: dose 4 mg/kg
[4] = tested on: Rattus norvegicus; test: Behavioral responses in Sprague-Dawley rat with unilateral 6-OHDA lesion of nigrostriatal pathway assessed as bilateral response at 6.25 to 25 […] into caudate-putamen; type: functional, organism-based
Summary of the method: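 Guide cannulae implanted chronically; rats used 10-14 days after surgery. Nialamide 100 mg/kg ip given 2 h before injection. Drug dissolved in nitrogen-bubbled distilled water and injected bilaterally into caudate-putamen through injection units 1.5 mm below guide tips. Photocell counts per 5-min period recorded every 10 min up to 7 h. Biting and sniffing scored on intensity scales. Six to twelve rats per dose.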

[5] = tested on: Rattus norvegicus; test: Behavioral responses in Sprague-Dawley rat with unilateral 6-OHDA lesion of nigrostriatal pathway assessed as hyperactivity response at 3.125 to 25 […] into nucleus accumbens; type: functional, organism-based
Summary of the method: (§2)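 Guide cannulae implanted chronically; rats used 10-14 days after surgery. Nialamide 100 mg/kg ip given 2 h before injection. Drug in nitrogen-bubbled distilled water injected bilaterally into nucleus accumbens through units 2.5 mm below guide tips. Hyperactivity counted as photocell interruptions per 5-min period, recorded every 10 min up to 7 h. Biting and sniffing scored on intensity scales. Six to twelve rats per dose.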

[6] = tested on: Rattus norvegicus; test: Antagonism of dopamine-induced hyperactivity in Sprague-Dawley rat with unilateral 6-OHDA lesion of nigrostriatal pathway at 0.1 to 1 mg/kg, sc after 2.5 hrs treated bilateral injection of 50 ug of dopamine into the nucleus accumbens; type: functional, organism-based
Summary of the method: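 Rats received nialamide 100 mg/kg ip, then 2 h later 50 µg dopamine bilaterally into the nucleus accumbens. At 2.5 h, at peak hyperactivity, test drug was given sc in water with 0.1% sodium metabisulfite. Locomotion was measured as photocell beam interruptions per 5 min. Five to eight rats were used per dose.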

[7] = species on record: Rattus norvegicus; test: Stereotyped behavior in Sprague-Dawley rat pretreated with nialamide assessed as biting behavior at 3.125 to 25 µg, bilateral intrastriatal
[8] = species on record: Rattus norvegicus; test: Stereotyped behavior in Sprague-Dawley rat pretreated with nialamide assessed as sniffing behavior at 3.125 to 25 µg, bilateral intrastriatal
[9] = species on record: Rattus norvegicus; test: Stereotyped behavior in Sprague-Dawley rat pretreated with nialamide assessed as bilateral behavior at 3.125 to 25 µg, bilateral intrastriatal
[10] = species on record: Rattus norvegicus; test: Stereotyped behavior in Sprague-Dawley rat pretreated with nialamide assessed as hyperactivity behavior at 3.125 to 25 µg, bilateral intrastriatal
[11] = species on record: Rattus norvegicus; test: Behavioral responses in Sprague-Dawley rat pretreated with nialamide assessed as hyperactivity response at 6.25 to 25 µg direct injection into caudate-putamen
[12] = tested on: Rattus norvegicus; test: Circling behavior in Sprague-Dawley rat with unilateral 6-OHDA lesion of nigrostriatal pathway assessed as number of revolutions performed per min at 0.25 to 4 mg/kg, sc; type: functional, organism-based
Summary of the method: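 Unilateral lesion made by infusing 4 µl 6-OHDA at 1 µl/min into the medial forebrain bundle in the lateral hypothalamus. Rats were tested 7-21 days later with drug given sc in distilled water containing 0.1% sodium metabisulfite. Contralateral circling was counted as revolutions per min. Values are the mean of at least five rats.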

[13] = tested on: Rattus norvegicus; test: Stereotyped behavior in Sprague-Dawley rat with unilateral 6-OHDA lesion of nigrostriatal pathway assessed as continuous biting at 0.5 to 4 mg/kg, sc; type: functional, organism-based
[14] = tested on: Rattus norvegicus; test: Behavioral responses in Sprague-Dawley rat with unilateral 6-OHDA lesion of nigrostriatal pathway assessed as hyperactivity response at 6.25 to 50 […] direct injection into nucleus accumbens; type: functional, organism-based
Summary of the method: (§3)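 Nialamide 100 mg/kg ip was given 2 h beforehand. Drug was dissolved in nitrogen-bubbled water and injected bilaterally through chronic guide cannulae 10-14 days after surgery. Injection units extended 1.5 mm (caudate-putamen) or 2.5 mm (nucleus accumbens) below the guides. Biting and sniffing were scored in photocell boxes, and hyperactivity was counted as beam interruptions per 5 min, recorded every 10 min for up to 7 h. Six to twelve rats were used per dose.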

[15] = species on record: Rattus norvegicus; test: Stereotyped behavior in Sprague-Dawley rat with unilateral 6-OHDA lesion of nigrostriatal pathway assessed as continuous biting; type: functional, organism-based
[16] = tested on: Rattus norvegicus; test: Circling behavior in sc dosed Sprague-Dawley rat with unilateral 6-OHDA lesion of nigrostriatal pathway assessed as number of revolutions performed per min; type: functional, organism-based; summary of the method: as §1
[17] = tested on: Rattus norvegicus; test: Stereotyped behavior in Sprague-Dawley rat with unilateral 6-OHDA lesion of nigrostriatal pathway assessed as continuous biting at 2 mg/kg, sc; type: functional, organism-based; parameters: dose 2 mg/kg
[18] = tested on: Rattus norvegicus; test: Stereotyped behavior in sc dosed Sprague-Dawley rat with unilateral 6-OHDA lesion of nigrostriatal pathway assessed as sniffing and repetitive head and limb movements; type: functional, organism-based
[19] = tested on: Rattus norvegicus; test: Stereotyped behavior in Sprague-Dawley rat with unilateral 6-OHDA lesion of nigrostriatal pathway assessed as maximal sniffing and repetitive head and limb movements at 0.5 mg/kg, sc; type: functional, organism-based; parameters: dose 0.5 mg/kg
[20] = tested on: Rattus norvegicus; test: Stereotyped behavior in Sprague-Dawley rat with unilateral 6-OHDA lesion of nigrostriatal pathway assessed as biting behavior at 6.25 to 50 […] into nucleus accumbens; type: functional, organism-based; summary of the method: as §3
[21] = tested on: Rattus norvegicus; test: Stereotyped behavior in Sprague-Dawley rat with unilateral 6-OHDA lesion of nigrostriatal pathway assessed as biting behavior at 25 to 50 […] into caudate-putamen; type: functional, organism-based; summary of the method: as §3
[22] = tested on: Rattus norvegicus; test: Stereotyped behavior in Sprague-Dawley rat with unilateral 6-OHDA lesion of nigrostriatal pathway assessed as sniffing behavior at 6.25 to 50 […] into nucleus accumbens; type: functional, organism-based; summary of the method: as §3
[23] = tested on: Rattus norvegicus; test: Antagonism of dopamine-induced hyperactivity in sc dosed Sprague-Dawley rat with unilateral 6-OHDA lesion of nigrostriatal pathway after 2.5 hrs treated bilateral injection of 50 ug of dopamine into the nucleus accumbens; type: functional, organism-based
Summary of the method: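 Rats pretreated with nialamide 100 mg/kg ip; 2 h later, 50 µg dopamine bilaterally into nucleus accumbens. At 2.5 h, at peak hyperactivity, test drug given sc in distilled water with 0.1% sodium metabisulfite. Activity read as photocell beam interruptions per 5-min period. Five to eight rats per dose.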

[24] = species on record: Rattus norvegicus; test: Stereotyped behavior in Sprague-Dawley rat pretreated with nialamide assessed as sniffing behavior at 50 µg, bilateral intrastriatal
[25] = tested on: Rattus norvegicus; test: Stereotyped behavior in Sprague-Dawley rat with unilateral 6-OHDA lesion of nigrostriatal pathway assessed as continuous biting at 0.1 mg/kg, sc; type: functional, organism-based; parameters: dose 0.1 mg/kg
[26] = tested on: Rattus norvegicus; test: Stereotyped behavior in Sprague-Dawley rat with unilateral 6-OHDA lesion of nigrostriatal pathway assessed as sniffing and repetitive head and limb movements at 0.0063 to 0.05 mg/kg, sc; type: functional, organism-based
[27] = tested on: Rattus norvegicus; test: Stereotyped behavior in Sprague-Dawley rat with unilateral 6-OHDA lesion of nigrostriatal pathway assessed as maximal biting behavior at 25 […] into nucleus accumbens; type: functional, organism-based; summary of the method: as §2
[28] = tested on: Rattus norvegicus; test: Stereotyped behavior in Sprague-Dawley rat with unilateral 6-OHDA lesion of nigrostriatal pathway assessed as biting behavior at 3.125 to 25 […] into nucleus accumbens; type: functional, organism-based; summary of the method: as §2
[29] = tested on: Rattus norvegicus; test: Stereotyped behavior in Sprague-Dawley rat with unilateral 6-OHDA lesion of nigrostriatal pathway assessed as sniffing behavior at 25 […] into nucleus accumbens; type: functional, organism-based; summary of the method: as §2
[30] = species on record: Rattus norvegicus; test: Stereotyped behavior in Sprague-Dawley rat pretreated with nialamide assessed as biting behavior at 25 µg, bilateral intrastriatal
[31] = species on record: Rattus norvegicus; test: Stereotyped behavior in Sprague-Dawley rat pretreated with nialamide assessed as sniffing behavior at 25 µg, bilateral intrastriatal
[32] = species on record: Rattus norvegicus; test: Behavioral responses in Sprague-Dawley rat pretreated with nialamide assessed as hyperactivity response at 25 µg, bilateral intrastriatal

Structure (SMILES) | Activity [3] | Activity [4] | Activity [5] | inhibition [6] | Activity [7] | Activity [8] | Activity [9] | Activity [10] | Activity [11] | Activity [12] | further results
CCCN1CCc2cccc3c2C1Cc1ccc(O)cc1-3 (stereo unspecified) | inactive | inactive | inactive | inactive | inactive | inactive | inactive | inactive | inactive |  | Activity [1]: Dose-dependent effect; Activity [2]: Active
CCCN1CCc2cccc3c2C1Cc1c(O)cccc1-3 (racemic) | inactive | inactive | inactive | inactive | inactive | inactive | inactive | inactive | inactive | inactive | Activity [2]: Active
CN1CCc2cccc3c2C1Cc1c(O)cccc1-3 (racemic) |  | inactive |  |  |  |  |  |  | inactive |  | 
CCCN1CCc2ccccc2C1Cc1ccc(O)c(O)c1 (racemic) | inactive | inactive | inactive | inactive | inactive | inactive | inactive | inactive | inactive | inactive | Activity [13]: inactive
CCCN1CCc2ccccc2C1Cc1ccc(O)cc1 (racemic) | inactive | inactive | inactive | inactive | inactive | inactive | inactive | inactive | inactive | inactive | Activity [13]: inactive
NCCc1ccc(O)c(O)c1 |  | Active |  |  |  |  |  |  | Active |  | Activity [14]: inactive
CN1CCc2cccc3c2[C@H]1Cc1ccc(O)c(O)c1-3 |  | inactive |  | inactive |  |  |  |  | inactive |  | Activity [15]: Dose-dependent effect; Activity [16]: Dose-dependent effect; Activity [17]: Active; Activity [18]: Dose-dependent effect; Activity [19]: Active; Activity [20]: Active; Activity [21]: Active; Activity [14]: Active; Activity [22]: Active; inhibition [23]: Dose-dependent effect; Activity [24]: inactive
CCCN1CCc2cccc3c2[C@H]1Cc1ccc(O)c(O)c1-3 |  | inactive | inactive |  |  |  |  |  | inactive |  | Activity [16]: Dose-dependent effect; Activity [25]: Active; Activity [26]: Active; Activity [27]: Active; Activity [28]: Active; Activity [29]: Active; inhibition [23]: Dose-dependent effect; Activity [30]: Active; Activity [31]: Active; Activity [32]: inactive
